According to ChEMBL document CHEMBL1152649, “Synthesis, cytotoxicity and human telomerase inhibition activities of a series of 1,2-heteroannelated anthraquinones and anthra[1,2-d]imidazole-6,11-dione homologues” (2009):
Active and inactive are the calls of the source. No cut-off for these calls is given here.

Tests used:
[1] = Cytotoxicity against human H1299 cells at 1 uM after 48 hrs by MTT assay; assay type: functional; conditions: NCI-H1299, 48 h
Summary of the method: (§1)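 H1299 non-small cell lung cancer cells were grown in RPMI 1640 with 10% FBS, penicillin and streptomycin at 37 °C under 5% CO2. About 2 × 10³ cells per well were seeded and left 24 h. Compounds were dissolved fresh in DMSO, diluted into complete medium and applied for 48 h. MTT was then added for 4 h at 37 °C, followed by lysis buffer (20% SDS, 50% DMF) for 16 h, and absorbance was read at 550 nm.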

[2] = Cytotoxicity against human H1299 cells at 10 uM after 48 hrs by MTT assay; assay type: functional; conditions: NCI-H1299, 48 h; summary of the method: as §1
[3] = target: Telomerase reverse transcriptase (Homo sapiens) (UniProt O14746); assay: Inhibition of telomerase in human H1299 cells up to 100 uM by TRAP assay; assay type: cell-based
Chain of Telomerase reverse transcriptase (Homo sapiens) (O14746 whole entry): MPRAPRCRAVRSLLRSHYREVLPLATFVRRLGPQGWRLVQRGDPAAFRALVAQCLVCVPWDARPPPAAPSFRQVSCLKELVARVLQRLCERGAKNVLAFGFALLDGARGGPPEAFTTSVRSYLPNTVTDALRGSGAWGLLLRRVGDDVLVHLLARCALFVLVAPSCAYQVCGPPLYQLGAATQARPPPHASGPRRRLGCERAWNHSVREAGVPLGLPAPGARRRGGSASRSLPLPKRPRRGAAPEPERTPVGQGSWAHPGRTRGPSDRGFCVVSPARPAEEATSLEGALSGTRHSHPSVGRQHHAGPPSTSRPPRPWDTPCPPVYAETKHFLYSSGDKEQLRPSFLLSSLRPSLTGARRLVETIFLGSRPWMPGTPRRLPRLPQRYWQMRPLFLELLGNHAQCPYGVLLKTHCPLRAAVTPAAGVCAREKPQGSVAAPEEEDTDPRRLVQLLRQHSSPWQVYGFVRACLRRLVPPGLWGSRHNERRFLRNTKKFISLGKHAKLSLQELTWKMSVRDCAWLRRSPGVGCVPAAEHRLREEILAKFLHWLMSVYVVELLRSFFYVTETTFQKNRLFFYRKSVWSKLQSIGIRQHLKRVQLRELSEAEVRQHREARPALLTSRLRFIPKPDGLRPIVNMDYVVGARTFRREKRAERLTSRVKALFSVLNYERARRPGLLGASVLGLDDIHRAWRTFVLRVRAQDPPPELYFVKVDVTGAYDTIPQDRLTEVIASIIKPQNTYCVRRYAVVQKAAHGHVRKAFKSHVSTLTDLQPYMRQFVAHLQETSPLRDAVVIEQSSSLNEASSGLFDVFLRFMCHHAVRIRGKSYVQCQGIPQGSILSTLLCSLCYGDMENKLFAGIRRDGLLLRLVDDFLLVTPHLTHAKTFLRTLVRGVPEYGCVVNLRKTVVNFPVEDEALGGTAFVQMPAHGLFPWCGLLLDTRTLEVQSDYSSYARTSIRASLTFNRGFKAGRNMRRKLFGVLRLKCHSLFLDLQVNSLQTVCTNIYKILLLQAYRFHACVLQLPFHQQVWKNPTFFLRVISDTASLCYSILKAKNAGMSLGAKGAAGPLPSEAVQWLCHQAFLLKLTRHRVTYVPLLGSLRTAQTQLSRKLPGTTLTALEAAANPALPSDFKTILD
Summary of the method: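 PCR-based telomeric repeat amplification protocol (TRAP). The telomerase source was total lysate of H1299 lung cancer cells, with protein measured against BSA standards. Controls were extract without inhibitor and RNase A-treated extract.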

EKVX = assay: Antiproliferative activity against human EKVX cells assessed as cell growth at 10 uM; assay type: functional; conditions: read-out: Activity
Summary of the method: (§2)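 NCI 60 cell line panel, single-dose screen (10^-5 M) run by the developmental therapeutics program protocol. Results are given as growth percent of treated cells relative to untreated control cells for each line.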

HOP-62 = assay: Antiproliferative activity against human HOP62 cells assessed as cell growth at 10 uM; assay type: functional; conditions: read-out: Activity; summary of the method: as §2
SW-620 = assay: Antiproliferative activity against human SW620 cells assessed as cell growth at 10 uM; assay type: functional; conditions: read-out: Activity
Summary of the method: (§3)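 NCI 60 cell line panel, single dose (10^-5 M), run per the Developmental Therapeutics Program protocol (one dose mean graph). Each result is the growth percentage of treated cells relative to untreated control cells.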

[4] = Antiproliferative activity against human Hs 578T cells assessed as cell growth at 10 uM; assay type: functional; conditions: read-out: Activity; summary of the method: as §2
MCF7 = assay: Antiproliferative activity against human MCF7 cells assessed as cell growth at 10 uM; assay type: functional; conditions: read-out: Activity; summary of the method: as §2
MDA-MB-231 = assay: Antiproliferative activity against human MDA-MB-231 cells assessed as cell growth at 10 uM; assay type: functional; conditions: read-out: Activity; summary of the method: as §2
MDA-MB-435 = assay: Antiproliferative activity against human MDA-MB-435 cells assessed as cell growth at 10 uM; assay type: functional; conditions: read-out: Activity; summary of the method: as §2
NCI/ADR-RES = assay: Antiproliferative activity against human NCI/ADR-RES cells assessed as cell growth at 10 uM; assay type: functional; conditions: read-out: Activity; summary of the method: as §2
OVCAR-3 = assay: Antiproliferative activity against human OVCAR-3 cells assessed as cell growth at 10 uM; assay type: functional; conditions: read-out: Activity; summary of the method: as §2
OVCAR-4 = assay: Antiproliferative activity against human OVCAR4 cells assessed as cell growth at 10 uM; assay type: functional; conditions: read-out: Activity; summary of the method: as §2
OVCAR-5 = assay: Antiproliferative activity against human OVCAR5 cells assessed as cell growth at 10 uM; assay type: functional; conditions: read-out: Activity; summary of the method: as §2
SK-OV-3 = assay: Antiproliferative activity against human SKOV3 cells assessed as cell growth at 10 uM; assay type: functional; conditions: read-out: Activity; summary of the method: as §2
CCRF-CEM = assay: Antiproliferative activity against human CCRF-CEM cells assessed as cell growth at 10 uM; assay type: functional; conditions: read-out: Activity; summary of the method: as §2
K562 = assay: Antiproliferative activity against human K562 cells assessed as cell growth at 10 uM; assay type: functional; conditions: read-out: Activity; summary of the method: as §2
MOLT-4 = assay: Antiproliferative activity against human MOLT4 cells assessed as cell growth at 10 uM; assay type: functional; conditions: read-out: Activity; summary of the method: as §2
786-0 = assay: Antiproliferative activity against human 786-0 cells assessed as cell growth at 10 uM; assay type: functional; conditions: read-out: Activity; summary of the method: as §2
TK-10 = assay: Antiproliferative activity against human TK10 cells assessed as cell growth at 10 uM; assay type: functional; conditions: read-out: Activity; summary of the method: as §3
UO-31 = assay: Antiproliferative activity against human UO31 cells assessed as cell growth at 10 uM; assay type: functional; conditions: read-out: Activity; summary of the method: as §3
M14 = assay: Antiproliferative activity against human M14 cells assessed as cell growth at 10 uM; assay type: functional; conditions: read-out: Activity; summary of the method: as §2
SK-MEL-2 = assay: Antiproliferative activity against human SK-MEL-2 cells assessed as cell growth at 10 uM; assay type: functional; conditions: read-out: Activity; summary of the method: as §2
SK-MEL-28 = assay: Antiproliferative activity against human SK-MEL-28 cells assessed as cell growth at 10 uM; assay type: functional; conditions: read-out: Activity; summary of the method: as §2
UACC-62 = assay: Antiproliferative activity against human UACC62 cells assessed as cell growth at 10 uM; assay type: functional; conditions: read-out: Activity; summary of the method: as §3
DU-145 = assay: Antiproliferative activity against human DU145 cells assessed as cell growth at 10 uM; assay type: functional; conditions: read-out: Activity; summary of the method: as §2
SF-295 = assay: Antiproliferative activity against human SF295 cells assessed as cell growth at 10 uM; assay type: functional; conditions: read-out: Activity; summary of the method: as §2
SF-539 = assay: Antiproliferative activity against human SF539 cells assessed as cell growth at 10 uM; assay type: functional; conditions: read-out: Activity; summary of the method: as §2
SNB-19 = assay: Antiproliferative activity against human SNB19 cells assessed as cell growth at 10 uM; assay type: functional; conditions: read-out: Activity; summary of the method: as §2
SNB-75 = assay: Antiproliferative activity against human SNB75 cells assessed as cell growth at 10 uM; assay type: functional; conditions: read-out: Activity; summary of the method: as §3
U-251 = assay: Antiproliferative activity against human U251 cells assessed as cell growth at 10 uM; assay type: functional; conditions: read-out: Activity; summary of the method: as §3
NCI-H226 = assay: Antiproliferative activity against human NCI-H226 cells assessed as cell growth at 10 uM; assay type: functional; conditions: read-out: Activity; summary of the method: as §2
NCI-H23 = assay: Antiproliferative activity against human NCI-H23 cells assessed as cell growth at 10 uM; assay type: functional; conditions: read-out: Activity; summary of the method: as §2
NCI-H322M = assay: Antiproliferative activity against human NCI-H322M cells assessed as cell growth at 10 uM; assay type: functional; conditions: read-out: Activity; summary of the method: as §2
NCI-H460 = assay: Antiproliferative activity against human NCI-H460 cells assessed as cell growth at 10 uM; assay type: functional; conditions: read-out: Activity; summary of the method: as §2
COLO 205 = assay: Antiproliferative activity against human COLO205 cells assessed as cell growth at 10 uM; assay type: functional; conditions: read-out: Activity; summary of the method: as §2
HCC 2998 = assay: Antiproliferative activity against human HCC2998 cells assessed as cell growth at 10 uM; assay type: functional; conditions: read-out: Activity; summary of the method: as §2
HCT-15 = assay: Antiproliferative activity against human HCT15 cells assessed as cell growth at 10 uM; assay type: functional; conditions: read-out: Activity; summary of the method: as §2
HT-29 = assay: Antiproliferative activity against human HT-29 cells assessed as cell growth at 10 uM; assay type: functional; conditions: read-out: Activity; summary of the method: as §2
KM12 = assay: Antiproliferative activity against human KM12 cells assessed as cell growth at 10 uM; assay type: functional; conditions: read-out: Activity; summary of the method: as §2
[5] = target: Telomerase reverse transcriptase (Homo sapiens) (UniProt O14746); assay: Inhibition of TERT in human H1299 cells assessed as residual transcriptional activity at 1 uM after 24 hrs by SEAP reporter gene assay; values are per cent of control
[6] = target: Telomerase reverse transcriptase (Homo sapiens) (UniProt O14746); assay: Inhibition of TERT in human H1299 cells assessed as residual transcriptional activity at 10 uM after 24 hrs by SEAP reporter gene assay; values are per cent of control
[7] = target: Telomerase reverse transcriptase (Homo sapiens) (UniProt O14746); assay: Inhibition of TERT in human H1299 cells assessed as residual transcriptional activity at 100 uM after 24 hrs by SEAP reporter gene assay; values are per cent of control
HOP-92 = assay: Antiproliferative activity against human HOP92 cells assessed as cell growth at 10 uM; assay type: functional; conditions: read-out: Activity; summary of the method: as §2

Compound: O=C1c2ccccc2C(=O)c2c1ccc1nsnc21
- viability at 1 µM [1]: 40%
- viability at 10 µM [2]: 16%
- inhibition [3]: inactive
- growth at 10 µM (EKVX): 103%
- growth at 10 µM (HOP-62): -100%
- growth at 10 µM (SW-620): 7.3%
- growth at 10 µM [4]: -7.4%
- growth at 10 µM (MCF7): -50.7%
- growth at 10 µM (MDA-MB-231): -17.3%
- growth at 10 µM (MDA-MB-435): -87.9%
- growth at 10 µM (NCI/ADR-RES): -2.53%
- growth at 10 µM (OVCAR-3): -15.5%
- growth at 10 µM (OVCAR-4): -94.4%
- growth at 10 µM (OVCAR-5): -20.1%
- growth at 10 µM (SK-OV-3): 101%
- growth at 10 µM (CCRF-CEM): -30.8%
- growth at 10 µM (K562): 49.6%
- growth at 10 µM (MOLT-4): -40.1%
- growth at 10 µM (786-0): -26%
- growth at 10 µM (TK-10): 97%
- growth at 10 µM (UO-31): -79.3%
- growth at 10 µM (M14): 74.5%
- growth at 10 µM (SK-MEL-2): -73.2%
- growth at 10 µM (SK-MEL-28): 15.5%
- growth at 10 µM (UACC-62): -82.3%
- growth at 10 µM (DU-145): 40.8%
- growth at 10 µM (SF-295): 126%
- growth at 10 µM (SF-539): -47.1%
- growth at 10 µM (SNB-19): 79%
- growth at 10 µM (SNB-75): 79%
- growth at 10 µM (U-251): -89.3%
- growth at 10 µM (NCI-H226): 97.8%
- growth at 10 µM (NCI-H23): 16.1%
- growth at 10 µM (NCI-H322M): 126%
- growth at 10 µM (NCI-H460): 77.4%
- growth at 10 µM (COLO 205): 112%
- growth at 10 µM (HCC 2998): -0.74%
- growth at 10 µM (HCT-15): 1.48%
- growth at 10 µM (HT-29): 117%
- growth at 10 µM (KM12): 98.6%
- residual activity [5]: 89%
- residual activity [6]: 10%
- residual activity [7]: 9%

Compound: CC1(C)Nc2ccc3c(c2N1)C(=O)c1ccccc1C3=O
- viability at 1 µM [1]: 98%
- viability at 10 µM [2]: 93%
- inhibition [3]: inactive
- growth at 10 µM (EKVX): 63.1%
- growth at 10 µM (SW-620): 91.7%
- growth at 10 µM [4]: 68.4%
- growth at 10 µM (MCF7): 83.6%
- growth at 10 µM (MDA-MB-231): 72.9%
- growth at 10 µM (MDA-MB-435): 125%
- growth at 10 µM (NCI/ADR-RES): 103%
- growth at 10 µM (OVCAR-3): 78.2%
- growth at 10 µM (OVCAR-4): 80.1%
- growth at 10 µM (OVCAR-5): 96.5%
- growth at 10 µM (SK-OV-3): 35.9%
- growth at 10 µM (CCRF-CEM): 74%
- growth at 10 µM (K562): 101%
- growth at 10 µM (MOLT-4): 116%
- growth at 10 µM (786-0): 86.2%
- growth at 10 µM (TK-10): 62.4%
- growth at 10 µM (UO-31): 30.6%
- growth at 10 µM (M14): 83.7%
- growth at 10 µM (SK-MEL-2): 8.04%
- growth at 10 µM (SK-MEL-28): 129%
- growth at 10 µM (UACC-62): 67.6%
- growth at 10 µM (DU-145): 76%
- growth at 10 µM (SF-295): 98%
- growth at 10 µM (SF-539): 93.6%
- growth at 10 µM (SNB-19): 94.3%
- growth at 10 µM (SNB-75): 78%
- growth at 10 µM (U-251): 87.8%
- growth at 10 µM (HOP-92): 5.1%
- growth at 10 µM (NCI-H226): 89.7%
- growth at 10 µM (NCI-H23): 87%
- growth at 10 µM (NCI-H322M): 79.7%
- growth at 10 µM (NCI-H460): 71.5%
- growth at 10 µM (COLO 205): 90.6%
- growth at 10 µM (HCC 2998): 137%
- growth at 10 µM (HCT-15): 64.6%
- growth at 10 µM (HT-29): 103%
- growth at 10 µM (KM12): 51.5%
- residual activity [5]: 96%
- residual activity [6]: 73%
- residual activity [7]: 9%
